Measured values taken from ChEMBL document CHEMBL3351600, “Sulfur, selenium and tellurium pseudopeptides: synthesis and biological evaluation” (Bioorg Med Chem, 2014).

Assays:
CAKI-1 = experiment: Growth inhibition of human CAKI-1 cells after 48 hrs; type: functional; conditions: CAKI-1, 48 h
In short: (§1)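 NCI-60 human tumour cell line panel screen run at the US National Cancer Institute under its standard cytotoxicity protocol. It covers leukaemia, NSCLC, colon, CNS, melanoma, ovarian, renal, prostate and breast lines. An initial single-dose test was followed by five-dose testing with 48 h compound exposure.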

[1] = Growth inhibition of human RXF393 cells after 48 hrs; type: functional; conditions: RXF 393, 48 h; in short: as §1
[2] = Growth inhibition of human UO31 cells after 48 hrs; type: functional; conditions: UO-31, 48 h
In short: (§2)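 Run by the NCI 58-cell-line screen under its standard cytotoxicity protocol. Compounds were first tested at a single dose, then at five doses. Cells were exposed to compound for 48 h.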

DU-145 = experiment: Growth inhibition of human DU145 cells after 48 hrs; type: functional; conditions: DU-145, 48 h; in short: as §1
[3] = Growth inhibition of human BT549 cells after 48 hrs; type: functional; conditions: BT-549, 48 h; in short: as §1
MDA-MB-468 = experiment: Growth inhibition of human MDA-MB-468 cells after 48 hrs; type: functional; conditions: MDA-MB-468, 48 h; in short: as §1
MCF7 = experiment: Cytotoxicity against human MCF7 cells assessed as cell viability after 24 hrs incubation by MTT assay; type: functional, cell-based; conditions: MCF7, 24 h
In short: (§3)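 Cell lines came from DSMZ; primary human fibroblasts served as non-cancer controls. Cells were grown in medium with 10% FCS, seeded at 50,000 cells/ml, and grown 2 days at 37 °C, 10% CO2. Serial dilutions were then added for 24 h. MTT (final 0.5 mg/ml) was added for 2 h. Formazan was pelleted, PBS-washed, dissolved in isopropanol/0.4% HCl and read at 590 nm. Two parallel experiments were run. IC50 was taken as the concentration giving 50% of untreated-control absorbance.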

A-431 = experiment: Cytotoxicity against human A431 cells assessed as cell viability after 24 hrs incubation by MTT assay; type: functional, cell-based; conditions: A-431, 24 h; in short: as §3
[4] = Octanol-water partition coefficient, log P of the compound by HPLC analysis; type: physicochemical
In short: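 Lipophilicity was measured by reversed-phase HPLC on a Nucleosil C18 column with isocratic water/methanol (3:1) at 0.5 ml/min and UV detection at 230 and 245 nm. Dead time was set with thiourea (t0 0.728 min). Retention factor was k = (tR − t0)/t0, and log P came from a calibration against at least six reference compounds.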

K562 = experiment: Growth inhibition of human K562 cells after 48 hrs; type: functional; conditions: K562, 48 h; in short: as §1
A549 = experiment: Growth inhibition of human A549/ATCC cells after 48 hrs; type: functional; conditions: A549, 48 h; in short: as §1
[5] = Growth inhibition of human EKVX cells after 48 hrs; type: functional; in short: as §1
HOP-62 = experiment: Growth inhibition of human HOP62 cells after 48 hrs; type: functional; conditions: HOP-62, 48 h; in short: as §1
[6] = Growth inhibition of human HOP92 cells after 48 hrs; type: functional; conditions: HOP-92, 48 h; in short: as §1
NCI-H322M = experiment: Growth inhibition of human NCI-H322M cells after 48 hrs; type: functional; in short: as §1
NCI-H460 = experiment: Growth inhibition of human NCI-H460 cells after 48 hrs; type: functional; conditions: NCI-H460, 48 h; in short: as §1
NCI-H522 = experiment: Growth inhibition of human NCI-H522 cells after 48 hrs; type: functional; conditions: NCI-H522, 48 h; in short: as §1
[7] = Growth inhibition of human HCT116 cells after 48 hrs; type: functional; conditions: HCT-116, 48 h; in short: as §1
HT-29 = experiment: Growth inhibition of human HT-29 cells after 48 hrs; type: functional; conditions: HT-29, 48 h; in short: as §1
SW-620 = experiment: Growth inhibition of human SW620 cells after 48 hrs; type: functional; conditions: SW-620, 48 h; in short: as §2
SF-268 = experiment: Growth inhibition of human SF268 cells after 48 hrs; type: functional; conditions: SF-268, 48 h; in short: as §1
[8] = Growth inhibition of human SF539 cells after 48 hrs; type: functional; conditions: SF-539, 48 h; in short: as §1
U-251 = experiment: Growth inhibition of human U251 cells after 48 hrs; type: functional; conditions: U-251, 48 h; in short: as §2
SK-MEL-28 = experiment: Growth inhibition of human SK-MEL-28 cells after 48 hrs; type: functional; conditions: SK-MEL-28, 48 h; in short: as §1
SK-MEL-5 = experiment: Growth inhibition of human SK-MEL-5 cells after 48 hrs; type: functional; conditions: SK-MEL-5, 48 h; in short: as §2
[9] = Growth inhibition of human UACC62 cells after 48 hrs; type: functional; conditions: UACC-62, 48 h; in short: as §2
IGROV-1 = experiment: Growth inhibition of human IGROV1 cells after 48 hrs; type: functional; conditions: IGROV-1, 48 h; in short: as §1
[10] = Growth inhibition of human OVCAR3 cells after 48 hrs; type: functional; conditions: OVCAR-3, 48 h; in short: as §1
[11] = Growth inhibition of human OVCAR8 cells after 48 hrs; type: functional; conditions: OVCAR-8, 48 h; in short: as §1
[12] = Growth inhibition of human NCI-ADR-RES cells after 48 hrs; type: functional; in short: as §1
SK-OV-3 = experiment: Growth inhibition of human SKOV3 cells after 48 hrs; type: functional; conditions: SK-OV-3, 48 h; in short: as §2
[13] = read-out: pLC50 (the source's name) (converted)

With CC1=C(SCCC(=O)OCC(=O)NCCC[Te]c2ccccc2)C(=O)c2ccccc2C1=O as the molecule, how does the GI50 (CAKI-1) read?
The GI50 was 2.95 µM.

What about the LC50 (CAKI-1) of the same molecule?
The LC50 was 39.8 µM.

What about the TGI (CAKI-1; read-out: pTGI (converted)) of the same molecule?
Its TGI is 11.2 µM.

And the GI50 [1]?
Its GI50 is 1.74 µM.

What about the LC50 [1] of the same molecule?
The LC50 was 12.9 µM.

And the TGI ([1]; read-out: pTGI (converted))?
The TGI was 4.37 µM.

What about the GI50 [2] of the same molecule?
Its GI50 is 1.86 µM.

What about the LC50 [2] of the same molecule?
The LC50 was 36.3 µM.

And the TGI ([2]; read-out: pTGI (converted))?
The TGI was 9.55 µM.

And the GI50 (DU-145)?
Its GI50 is 3.31 µM.

And the LC50 (DU-145)?
Its LC50 is 33.9 µM.

What about the TGI (DU-145; read-out: pTGI (converted)) of the same molecule?
Its TGI is 9.12 µM.

And the GI50 [3]?
The GI50 was 1.66 µM.

And the LC50 (concentration killing 50% of cells) [3]?
Its LC50 (concentration killing 50% of cells) is 9.77 µM.

What about the TGI ([3]; read-out: pTGI (converted)) of the same molecule?
Its TGI is 4.07 µM.

What about the GI50 (MDA-MB-468) of the same molecule?
Its GI50 is 1.66 µM.

What about the LC50 (MDA-MB-468) of the same molecule?
Its LC50 is 7.08 µM.

And the TGI (MDA-MB-468; read-out: pTGI (converted))?
Its TGI is 3.39 µM.

And the IC50 (MCF7)?
The IC50 was 12 µM.

What about the IC50 (A-431) of the same molecule?
The IC50 was 1 µM.

And the logP [4]?
The logP was 3.8.

And the GI50 (K562)?
The GI50 was 3.55 µM.

And the CC50 (K562; [13])?
Its CC50 is > 100 µM.

What about the TGI (K562; read-out: pTGI (converted)) of the same molecule?
The TGI was 34.7 µM.

And the GI50 (A549)?
The GI50 was 1.29 µM.

And the CC50 (A549; [13])?
The CC50 was > 100 µM.

What about the TGI (A549; read-out: pTGI (converted)) of the same molecule?
Its TGI is 3.63 µM.

What about the GI50 [5] of the same molecule?
Its GI50 is 1.12 µM.

And the CC50 [5, 13]?
Its CC50 is 53.7 µM.

And the TGI ([5]; read-out: pTGI (converted))?
The TGI was 10.5 µM.

What about the GI50 (HOP-62) of the same molecule?
The GI50 was 1.91 µM.

What about the CC50 (HOP-62; [13]) of the same molecule?
The CC50 was 23.4 µM.

What about the TGI (HOP-62; read-out: pTGI (converted)) of the same molecule?
The TGI was 5.5 µM.

What about the GI50 [6] of the same molecule?
Its GI50 is 1.58 µM.

What about the CC50 [6, 13] of the same molecule?
Its CC50 is 19.5 µM.

And the TGI ([6]; read-out: pTGI (converted))?
The TGI was 4.9 µM.

What about the GI50 (NCI-H322M) of the same molecule?
Its GI50 is 2.88 µM.

And the CC50 (NCI-H322M; [13])?
The CC50 was 83.2 µM.

And the TGI (NCI-H322M; read-out: pTGI (converted))?
Its TGI is 12.6 µM.

And the GI50 (NCI-H460)?
Its GI50 is 1.32 µM.

And the CC50 (NCI-H460; [13])?
The CC50 was 51.3 µM.

What about the TGI (NCI-H460; read-out: pTGI (converted)) of the same molecule?
The TGI was 4.17 µM.

What about the GI50 (NCI-H522) of the same molecule?
The GI50 was 2.51 µM.

What about the CC50 (NCI-H522; [13]) of the same molecule?
The CC50 was 47.9 µM.

And the TGI (NCI-H522; read-out: pTGI (converted))?
Its TGI is 10.2 µM.

What about the GI50 [7] of the same molecule?
The GI50 was 1.66 µM.

What about the CC50 [7, 13] of the same molecule?
The CC50 was 11.5 µM.

And the TGI ([7]; read-out: pTGI (converted))?
Its TGI is 4.17 µM.

What about the GI50 (HT-29) of the same molecule?
The GI50 was 3.31 µM.

And the CC50 (HT-29; [13])?
The CC50 was > 100 µM.

And the TGI (HT-29; read-out: pTGI (converted))?
Its TGI is 11 µM.

And the GI50 (SW-620)?
The GI50 was 3.98 µM.

And the CC50 (SW-620; [13])?
The CC50 was 60.3 µM.

And the TGI (SW-620; read-out: pTGI (converted))?
Its TGI is 17 µM.

And the GI50 (SF-268)?
The GI50 was 3.02 µM.

What about the CC50 (SF-268; [13]) of the same molecule?
Its CC50 is 37.2 µM.

And the TGI (SF-268; read-out: pTGI (converted))?
The TGI was 9.55 µM.

And the GI50 [8]?
Its GI50 is 2.09 µM.

And the CC50 [8, 13]?
The CC50 was 27.5 µM.

And the TGI ([8]; read-out: pTGI (converted))?
Its TGI is 6.61 µM.

And the GI50 (U-251)?
Its GI50 is 3.16 µM.

What about the CC50 (U-251; [13]) of the same molecule?
Its CC50 is 45.7 µM.

And the TGI (U-251; read-out: pTGI (converted))?
The TGI was 11.5 µM.

And the GI50 (SK-MEL-28)?
The GI50 was 2.29 µM.

What about the CC50 (SK-MEL-28; [13]) of the same molecule?
Its CC50 is 17.8 µM.

And the TGI (SK-MEL-28; read-out: pTGI (converted))?
The TGI was 5.5 µM.

And the GI50 (SK-MEL-5)?
Its GI50 is 1.29 µM.

And the CC50 (SK-MEL-5; [13])?
The CC50 was 5.25 µM.

And the TGI (SK-MEL-5; read-out: pTGI (converted))?
The TGI was 2.63 µM.

And the GI50 [9]?
The GI50 was 1.86 µM.

What about the CC50 [9, 13] of the same molecule?
Its CC50 is 13.5 µM.

And the TGI ([9]; read-out: pTGI (converted))?
The TGI was 4.57 µM.

And the GI50 (IGROV-1)?
Its GI50 is 2.14 µM.

And the CC50 (IGROV-1; [13])?
Its CC50 is 35.5 µM.

And the TGI (IGROV-1; read-out: pTGI (converted))?
The TGI was 6.46 µM.

And the GI50 [10]?
The GI50 was 2.63 µM.

What about the CC50 [10, 13] of the same molecule?
Its CC50 is 15.5 µM.

And the TGI ([10]; read-out: pTGI (converted))?
Its TGI is 5.5 µM.

What about the GI50 [11] of the same molecule?
The GI50 was 2.75 µM.

And the LC50 [11]?
The LC50 was 51.3 µM.

What about the TGI ([11]; read-out: pTGI (converted)) of the same molecule?
The TGI was 11.5 µM.

What about the GI50 [12] of the same molecule?
Its GI50 is 2.69 µM.

What about the LC50 [12] of the same molecule?
Its LC50 is 55 µM.

What about the TGI ([12]; read-out: pTGI (converted)) of the same molecule?
The TGI was 10.2 µM.

And the GI50 (SK-OV-3)?
Its GI50 is 1.74 µM.

And the CC50 (SK-OV-3; [13])?
The CC50 was 12.3 µM.

What about the TGI (SK-OV-3; read-out: pTGI (converted)) of the same molecule?
Its TGI is 4.37 µM.

What about the Retention_time of the same molecule?
The Retention_time was 0.928 min.
